Publication PMC3243070 (European Journal of Medicinal Chemistry, 2011)
pKd: −log10 of the molar value.

Legend:
[1] = target: T1, bovine folate binding protein (FBP) (Bos taurus, UniProt P02702)
Procedure, shortened: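 Bovine milk FBP amide-coupled to a CM5 chip (9.5 ng/mm2). Ligands injected in HBS-EP at 30 µL/min (monovalent) or 50 µL/min (dendrimer conjugates). Chip regenerated with 10 mM glycine-HCl pH 2.5. Reference channel subtracted. kon and koff from Langmuir fits, with mass-transport effects checked. KD = koff/kon, averaged over ≥3 measurement sets per concentration with χ2 < 5.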

[2] = target: kidney FAR; conditions: cited from earlier work
[3] = target: T1, bovine folate binding protein (FBP); conditions: SPR, earlier study; cited from earlier work

T1 sequence (P02702 20-241): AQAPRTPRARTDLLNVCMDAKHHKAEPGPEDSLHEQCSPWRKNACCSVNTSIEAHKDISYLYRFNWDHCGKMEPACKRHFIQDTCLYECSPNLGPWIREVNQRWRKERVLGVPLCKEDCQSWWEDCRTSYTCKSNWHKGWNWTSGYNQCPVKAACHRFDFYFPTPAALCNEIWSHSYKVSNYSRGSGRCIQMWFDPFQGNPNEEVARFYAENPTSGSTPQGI

| koff [1] | kon [1] | affinity lower than that of FA ([1]; from the SPR KD values) | SMILES | pKd [2] | pKd [3] |
| --- | --- | --- | --- | --- | --- |
| 0.012 s⁻¹ | 1100 M⁻¹ s⁻¹ | – | Nc1nc2ncc(CNc3ccc(C(=O)N[C@@H](CCC(=O)O)C(=O)O)cc3)nc2c(=O)[nH]1 [FA, folic acid] | ~9.00 | 5.30 |
| – | – | ≈ 2 fold | CN(Cc1cnc2nc(N)nc(N)c2n1)c1ccc(C(=O)N[C@@H](CCC(=O)O)C(=O)O)cc1 [MTX, methotrexate] | 7.00 to 7.70 | – |
